Measured values taken from ChEMBL document CHEMBL1148768, “Nitrated indenoisoquinolines as topoisomerase I inhibitors: a systematic study and optimization” (2007).

What was measured:
Type in all cases: functional
[1] = test system: HCT-116; experiment: Cytotoxicity against human HCT116 cells
Outline: (§1)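 Read-out is growth inhibition of human cancer cell lines. GI50 is taken as the compound concentration giving 50% growth inhibition.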

[2] = test system: SF-539; experiment: Cytotoxicity against human SF539 cells; outline: as §1
[3] = test system: UACC-62; experiment: Cytotoxicity against human UACC62 cells; outline: as §1
[4] = test system: OVCAR-3; experiment: Cytotoxicity against human OVCAR-3 cells
[5] = test system: SN12C; experiment: Cytotoxicity against human SN12C cells; outline: as §1
[6] = test system: DU-145; experiment: Cytotoxicity against human DU145 cells; outline: as §1
[7] = test system: MDA-MB-435; experiment: Cytotoxicity against human MDA-MB-435 cells
[8] = test system: HOP-62; experiment: Cytotoxicity against human HOP62 cells; outline: as §1

Row | Structure (SMILES) | GI50 [1] [µM] | GI50 [2] [µM] | GI50 [3] [µM] | GI50 [4] [µM] | GI50 [5] [µM] | GI50 [6] [µM] | GI50 [7] [µM] | GI50 [8] [µM]
1 | NCCCn1c2c(c3ccccc3c1=O)C(=O)c1ccccc1-2 | 0.18 | 0.25 | 0.26 | 1.38 | 0.16 | 0.22 | 0.78 | 
2 | COc1ccc2c(c1)C(=O)c1c-2n(CCCN2CCOCC2)c(=O)c2cc([N+](=O)[O-])ccc12 | < 0.01 |  | < 0.01 | < 0.01 | < 0.01 |  | < 0.01 | < 0.01
3 | COc1ccc2c(c1)C(=O)c1c-2n(CCCn2ccnc2)c(=O)c2ccccc12 | 0.11 | 0.178 | 0.071 | 1.66 | 0.676 | 0.204 | 0.646 | 0.056
4 | COc1ccc2c(c1)C(=O)c1c-2n(CCCNCCO)c(=O)c2cc([N+](=O)[O-])ccc12 |  | < 0.01 | < 0.01 | < 0.01 | 0.012 | < 0.01 | < 0.01 | < 0.01
5 | COc1ccc2c(c1)C(=O)c1c-2n(CCCN(C)C)c(=O)c2cc([N+](=O)[O-])ccc12 | < 0.01 | < 0.01 | < 0.01 | 0.028 | < 0.01 | < 0.01 | < 0.01 | < 0.01
6 | COc1cc2c3c(n(C)c(=O)c2cc1OC)-c1cc2c(cc1C3=O)OCO2 | 35 |  | 4.2 |  | 68 | 37 | 96 | 1.3
7 | O=C1c2ccccc2-c2c1c1ccc([N+](=O)[O-])cc1c(=O)n2CCCBr | 3.47 | > 100 |  |  |  |  |  | 
8 | O=C1c2ccccc2-c2c1c1ccccc1c(=O)n2CCCNCCO |  | 0.55 | 0.178 | 0.55 | 0.269 | 0.174 | 0.49 | 0.195
9 | COc1ccc2c(c1)C(=O)c1c-2n(CCCN2CCOCC2)c(=O)c2ccccc12 | 1.26 | 1.95 | 1.58 | 2.69 | 4.07 | 2.29 | 4.68 | 1.41
10 | COc1ccc2c(c1)C(=O)c1c-2n(CCCN(C)C)c(=O)c2ccccc12 | 0.102 | 0.24 | 1 | 0.427 | 0.245 | 0.257 | 0.617 | 0.078
11 | COc1ccc2c(c1)C(=O)c1c-2n(CCCN)c(=O)c2cc([N+](=O)[O-])ccc12 | < 0.01 |  |  |  |  |  |  | 
12 | [N-]=[N+]=NCCCn1c2c(c3ccccc3c1=O)C(=O)c1ccccc1-2 |  |  |  |  |  | 29.5 |  | 
13 | COc1ccc2c(c1)C(=O)c1c-2n(CCCI)c(=O)c2cc([N+](=O)[O-])ccc12 | 0.046 | 0.058 | 0.148 | 3.02 | 0.309 | 0.034 | 1.48 | 
14 | COc1ccc2c(c1)C(=O)c1c-2n(CCCN=[N+]=[N-])c(=O)c2ccccc12 | 26.9 | 44.7 | 75.9 | 52.5 | > 100 | 61.7 | 64.6 | 33.9
15 | COc1ccc2c(c1)C(=O)c1c-2n(CCCn2ccnc2)c(=O)c2cc([N+](=O)[O-])ccc12 | < 0.01 | < 0.01 | < 0.01 | 0.02 | < 0.01 | < 0.01 | < 0.01 | < 0.01
16 | [N-]=[N+]=NCCCn1c2c(c3ccc([N+](=O)[O-])cc3c1=O)C(=O)c1ccccc1-2 |  | 79.4 |  |  |  |  |  | 
17 | O=C1c2ccccc2-c2c1c1ccc([N+](=O)[O-])cc1c(=O)n2CCCN1CCOCC1 | 0.038 | 0.095 | 0.38 |  | 0.309 | 0.085 | 1.23 | 0.021
18 | NCCCn1c2c(c3ccc([N+](=O)[O-])cc3c1=O)C(=O)c1ccccc1-2 |  | 0.302 |  |  |  |  |  | 
19 | O=C1c2ccccc2-c2c1c1ccccc1c(=O)n2CCCN1CCOCC1 |  | 3.47 | 5.37 | 16.6 | 21.4 | 7.24 | > 100 | 3.72
20 | O=C1c2ccccc2-c2c1c1ccccc1c(=O)n2CCCn1ccnc1 | 1.41 |  | 0.79 | 1.66 | 1.66 | 1.41 |  | 2.69
21 | O=C1c2ccccc2-c2c1c1ccc([N+](=O)[O-])cc1c(=O)n2CCCNCCO | 0.027 | > 100 | 0.2 | 1.35 | 0.229 | > 100 | 1.07 | 0.031
22 | COc1ccc2c(c1)C(=O)c1c-2n(CCCNCCO)c(=O)c2ccccc12 | 0.044 | 0.112 | 0.55 | 0.417 | 0.158 | 0.055 | 0.389 | 0.026
23 | COc1ccc2c(c1)C(=O)c1c-2n(CCCN)c(=O)c2ccccc12 | < 0.01 | 0.038 |  | 0.028 | < 0.01 | 0.014 | 0.059 | < 0.01
